Assay results reported in paper PMC5992689 (Molecular Therapy. Nucleic Acids, 2018).

Key:
[1] = test system: primary cultured astrocytes; assay: Binding of FITC-labeled peptides to cultured astrocytes; format: cell-based, C57BL/6 mice; settings: FITC-labeled peptide 1 μg/mL, 24 hr, GFAP immunostaining
Outline: (§1)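 Cells were exposed to FITC-labelled peptide at 1 μg/mL in culture medium for 24 hr, fixed in 4% PFA and immunostained for MAP2 (NSC-34, maintained in DMEM/F12 with 10% FCS), GFAP (primary astrocytes) or Iba1 (primary microglia). Primary cultures came from C57BL/6 pups 1–2 days postpartum. FITC-positive marker cells were counted by confocal microscopy in six independent wells and averaged as a percentage; experiments were run in triplicate.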

[2] = test system: primary cultured microglia; assay: Binding of FITC-labeled peptides to cultured microglia; format: cell-based, C57BL/6 mice; settings: FITC-labeled peptide 1 μg/mL, 24 hr; for FITC labeling of primary cultured microglia (in words): Iba1 immunostaining; for percentage of FITC-positive microglia in all Iba1-positive cells: n = 6 wells
Outline: as §1

NSC-34 cells (neuron) = assay: Binding of FITC-labeled peptides to neuronal cells; format: cell-based; settings: FITC-labeled peptide 1 μg/mL, 24 hr, MAP2 immunostaining
Outline: as §1

[3] = test system: CD86 (M1)-positive primary microglia; assay: CD86 immunocytochemistry of peptide-labeled microglia; format: cell-based, C57BL/6 mice; settings: FITC-labeled peptide 1 μg/mL, 24 hr; n = 6 wells
Outline: (§2)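 Primary C57BL/6 microglia were isolated from 14-day mixed glial culture and incubated 24 hr with FITC-peptide at 1 μg/mL. They were then fixed in 4% PFA and immunostained for CD86 (M1) or CD206 (M2) with Alexa Fluor 555 secondaries. Marker-positive cells were counted by confocal microscopy as a percentage of FITC-positive microglia across six independent wells, with >1,000 cells in total and triplicate experiments.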

[4] = test system: CD206 (M2)-positive primary microglia; assay: CD206 immunocytochemistry of peptide-labeled microglia; format: cell-based, C57BL/6 mice; settings: FITC-labeled peptide 1 μg/mL, 24 hr; n = 6 wells
Outline: as §2

[5] = test system: spinal cord astrocytes (GFAP) and microglia (Iba1); format: in vivo, C57BL/6 mice; settings: 3 μg FITC-labeled peptide, intrathecal, 3 hr; MG1 compared with MG2
KT-5 cells (astrocytes) = assay: Phage display panning; format: binding; settings: 48 of the 58 phage plaques, astrocytes (KT-5)
Outline: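 A CX7C M13 library in Tris-buffered saline (pH 7.5) was given via tail vein to C57BL/6 mice. After 5 min, blood was removed transcardially, and spinal cords were homogenised in DMEM with protease inhibitor. Phage were titrated as plaques in E. coli ER2738, amplified and re-injected for three rounds. Three 5-min in vitro panning cycles on KT-5 cells followed, and pIII inserts of 50–58 phages were sequenced.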

FITC labeling of primary cultured astrocytes (in words) [1]	Substance	FITC labeling of primary cultured microglia (in words) [2]	percentage of FITC-positive microglia in all Iba1-positive cells [2]	FITC labeling of NSC-34 cells (in words) (NSC-34 cells (neuron))	percentage of CD86-positive cells in the microglia labeled with the peptide [3] [%]	percentage of CD206-positive cells in the microglia labeled with the peptide [4] [%]	accumulation of peptide in the spinal cord tissues [5]	frequency of phage plaques (KT-5 cells (astrocytes)) [%]
not observed	C-HHSSSAR-C [MG1]	mainly present in Iba1-positive microglia	approximately 60%	not observed	40	26	greater accumulation of MG1 peptides than of MG2 peptides	
only observed in astrocytes	C-LNSSQPS-C [AS1]	not with MAP2 staining in neurons or Iba1 staining in microglia		not with MAP2 staining in neurons or Iba1 staining in microglia				83
not in the NSC-34 cells or astrocytes	C-NTGSPYE-C [MG2]	observed only in the primary cultured microglia	approximately 40%	not in the NSC-34 cells or astrocytes	27	47		
